MPTP block: mitochondrial permeability transition pore inhibitors, primary screen, biochemical, isolated mouse mitochondria, absorbance; Ca2+ swelling absorbance, 30 min; AID 602449, 2012; actives 1.4% (n = 360,000); inhibition, % at 10 µM;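 active means inhibition of 50% or more, scaled per plate between neutral and stimulator controls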
GRIN3A LBD mod: binders of NR3A ligand-binding domain, primary screen, biophysical, differential scanning fluorimetry, uHTS; Glutamate receptor ionotropic, NMDA 3A (GRIN3A) ligand-binding domain; NR3A LBD differential scanning fluorimetry, Tm shift; 0% = protein alone, 100% = glycine-bound protein; Tm shift relative to glycine control, % at 25 µM; actives 2.5% (n = 340,000); AID 1259313, 2017;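 active means melting temperature shift of at least 10% of the positive control shift, at one fixed dose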
WT yeast gro inh: growth inhibition of WT strain, primary screen, mitochondrial fusion inhibitor project, WT and mutant strains, chemical genetic. mitochondrial fusion phenotypic screen. inhibition, % at 10 µM. actives 2.1% (n = 190,000). AID 1362, 2008; in the data active means inhibition above about 58%; tested in S. cerevisiae
Tb MetRS inh: T. brucei MetRS inhibitors, primary screen, biochemical, luminescence; methionyl-tRNA synthetase (Trypanosoma brucei brucei); actives 0.4% (n = 360,000); purified T. brucei MetRS, ATP depletion, Kinase-Glo luminescence; AID 624268, 2012; inhibition, % at 11.9 µM;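 active means inhibition above a per-plate cutoff of the control wells' mean inhibition plus 3 SD, cut at about 5.5% in these data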
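System: purified T. brucei MetRS enzyme / Detection: Kinase-Glo luciferase luminescence reporting remaining unconsumed ATP / Medium: HEPES buffer with MgCl2, KCl, DTT, spermine, BSA, pyrophosphatase / Replication: singlicate, one well per compound / Evaluation: percent inhibition relative to median high and low control wells / Schedule: 2 h aminoacylation at 25 °C after 15 min preincubation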
CHOP inh: inhibitors of CHOP promoter induction, primary screen, cell-based, unfolded protein response, luciferase reporter | CHO-K1 CHOP-promoter luciferase, tunicamycin-induced, 15-18 h | inhibition, % at 10 µM | actives 3.8% (n = 220,000) | AID 2732, 2010;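 active means compounds that reduced the stress-induced luciferase reporter signal by more than about 70% of percent inhibition, limit read from the data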
EBV gp42 block: Epstein-Barr virus gp42 inhibitors, primary screen, biochemical, uHTS, fluorescence polarization; inhibition, % (tested at 21.74 µM); actives 0.42% (n = 220,000); AID 1085, 2008; Fluorescence polarization binding assay, mP read-out; in the data active means inhibition above about 50%
Target sequence (Q1HVG2 whole entry, looked up): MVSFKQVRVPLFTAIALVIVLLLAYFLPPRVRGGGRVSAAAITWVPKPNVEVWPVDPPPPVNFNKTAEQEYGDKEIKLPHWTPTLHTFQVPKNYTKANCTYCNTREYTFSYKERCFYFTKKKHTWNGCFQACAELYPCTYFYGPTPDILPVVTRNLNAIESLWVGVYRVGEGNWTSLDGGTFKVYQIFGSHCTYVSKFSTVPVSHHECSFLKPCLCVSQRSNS
Of the large screens only hits and unclear results are named; the others gave an inactive call. Hits are enriched below; roughly 6.4% of the tested compounds scored in any of these assays.

O=C(CSc1nc(-c2ccccc2)nc2ccc(F)cc12)Nc1ccc(C(=O)O)cc1	GRIN3A LBD mod 16
COc1cc(NC(=O)c2ccccc2F)ccc1NC(=O)c1cc2ccccc2o1	none (no result: WT yeast gro inh, CHOP inh, EBV gp42 block)
CCn1c(=S)sc2c(=O)n(CC(=O)Nc3ccc(Cl)cc3)c(C)nc21	GRIN3A LBD mod 15 (no result: WT yeast gro inh, CHOP inh, EBV gp42 block)
CSCCC(NC(=O)c1ccccc1Cl)C(=O)NCc1ccncc1 (stereo not drawn)	none (no result: WT yeast gro inh, CHOP inh, EBV gp42 block)
CC(=O)n1cc(N(C(=O)CCl)c2ccc([N+](=O)[O-])cc2)c2ccccc21	CHOP inh 106 (no result: WT yeast gro inh)
COc1ccc(-c2[nH]ncc2/C=C(/C#N)C(=O)NC2CCCCC2)cc1	none
O=C(CSc1nnc(C2CC2)n1-c1ccccc1)NCCc1ccc(F)cc1	none
CC(C)=CC(=O)Nc1nc2ccc([N+](=O)[O-])cc2s1	none
COc1ccc(/C=C(/NC(=O)c2ccco2)C(=O)N2CCCC2=O)cc1	none
CC(NC(=O)c1ccc2ccccc2n1)c1ccc(S(N)(=O)=O)cc1 (stereo not drawn)	none (no result: WT yeast gro inh, CHOP inh, EBV gp42 block)
C[C@@H](C(=O)NC1CCCC1)N1C(=O)N2CCc3c([nH]c4ccccc34)[C@@]2(C)C1=O	none (no result: WT yeast gro inh, CHOP inh, EBV gp42 block)
COc1cc(-c2nc3ccc(C)cn3c2Nc2ccc3c(c2)OCCO3)ccc1O	GRIN3A LBD mod 22.6
CCOc1ccc(Oc2ccc(C(F)(F)F)cc2N)cc1	CHOP inh 78
O=C(Nc1ccc(Cl)cc1)NN1CC(=O)N(c2cccc(C(F)(F)F)c2)CC1=O	GRIN3A LBD mod 30 (no result: WT yeast gro inh)
COc1ccc(CNC(=S)Nc2ccccc2)cc1Cl	none (no result: WT yeast gro inh, CHOP inh, EBV gp42 block)
COc1cccc(-c2cc(C(F)(F)F)nc(NCc3ccco3)n2)c1	CHOP inh 71
CC(C)C(=O)Nc1nnc(CSCc2ccccc2F)s1	none
CCN(CC)S(=O)(=O)c1cccc(C(=O)N2CCCc3ccccc32)c1	none (no result: WT yeast gro inh, CHOP inh, EBV gp42 block)
CCn1c(NCc2ccccc2Cl)nc2ccccc21	none
O=C(Nc1cccnc1)c1ccc(COc2ccccc2Br)cc1	GRIN3A LBD mod 36 (no result: WT yeast gro inh, CHOP inh, EBV gp42 block)
Cc1nc2cc(-c3ccc(Cl)cc3)nn2c(C)c1CCC(=O)NC(C)c1ccc2c(c1)OCCO2 (stereo not drawn)	WT yeast gro inh 71.4, CHOP inh 79.3
CC(C)CCNC(=O)/C=C/c1ccc(Br)cc1	none
O=C(CC1S/C(=N\S(=O)(=O)c2ccc(F)cc2)N(c2ccccc2)C1=O)Nc1ccccc1 (stereo not drawn)	none
O=C(OCCN1C(=O)c2cccc3c(N4CCOCC4)ccc(c23)C1=O)c1cccc(Cl)c1	EBV gp42 block 152 (no result: MPTP block, Tb MetRS inh)
COc1ccc(NC(=O)c2sc(NC(=O)COc3ccccc3)nc2C)cc1	GRIN3A LBD mod 14.4
COc1ccc(CCn2c(=N)c(C(=O)NCCN3CCOCC3)cc3c(=O)n4ccccc4nc32)cc1OC	GRIN3A LBD mod 15 (no result: WT yeast gro inh, CHOP inh, EBV gp42 block)
COC(=O)N/N=C/c1ccc([N+](=O)[O-])s1	none
O=[N+]([O-])c1ccc(Cl)c(S(=O)(=O)Nc2ccc(-c3ccc(N4CCCC4)nn3)cc2)c1	none (no result: WT yeast gro inh, CHOP inh, EBV gp42 block)
Cc1ccc(NC(=S)c2nc3ccccc3s2)cc1	none
CCOc1ccc(NC2=NC(C)(C)N=C(N)N2)cc1	none
Cc1cc(C)nc(NS(=O)(=O)c2ccc(NS(=O)(=O)c3ccc(F)c(F)c3)cc2)n1	none (no result: GRIN3A LBD mod, WT yeast gro inh, CHOP inh, EBV gp42 block)
O=C(CSCc1ccc(Cl)cc1)Nc1ccc2c(c1)OCCO2	none
O=C(Nc1nnc(S(=O)(=O)N2CCCC2)s1)c1cccc([N+](=O)[O-])c1	none (no result: WT yeast gro inh, CHOP inh, EBV gp42 block)
COc1ccc(N(CC(=O)Nc2ccc(OC)c(Cl)c2)S(=O)(=O)c2c(C)noc2C)cc1	none
O=C(O)c1cncc(SCc2ccccc2)n1	none (no result: WT yeast gro inh, CHOP inh, EBV gp42 block)
COCCNC(=O)NC1(C(F)(F)F)Oc2ccc(Cl)cc2O1 (stereo not drawn)	none
O=C1CNC(=O)c2c(nc3n2CCC3)N1	GRIN3A LBD mod 10.6
COc1ccc(C2C(C#N)=C(N)Oc3c2sc2nc(C)cc(C)c32)cc1 (stereo not drawn)	none
COc1ccccc1NC(=S)N(Cc1cccs1)C1CCCC1	WT yeast gro inh 75
O=C(CCc1ccccc1)NNC(=S)NC(=O)c1ccc(Cl)cc1	WT yeast gro inh 65 (no result: MPTP block, Tb MetRS inh)
O=C(NN1c2ccccc2CCc2ccccc21)c1ccccc1Br	CHOP inh 76.3
CCOc1ccc(NC(=O)CN(C)C(=O)c2cc(-c3ccc(OC)cc3)nc3ccccc23)cc1OCC	none (no result: WT yeast gro inh, CHOP inh, EBV gp42 block)
N=C1/C(=C\c2ccc(-c3cccc(C(=O)O)c3)o2)C(=O)N=C2SC=C(c3ccccc3)N12	EBV gp42 block 82 (no result: WT yeast gro inh)
NS(=O)(=O)c1ccc(NC(=O)c2ccc(CNS(=O)(=O)c3cc(C(F)(F)F)ccc3Cl)cc2)cc1	GRIN3A LBD mod 29.6
CS(=O)(=O)N(CC(=O)NC1CCCC1)c1ccc(Oc2ccccc2)cc1	none
CN(C)c1cc(N/N=C\c2ccccc2)nc(N(C)C)n1	WT yeast gro inh 58.7
CCOC(=O)Cc1c(C)nc2c(-c3ccc(OC)cc3)c(C)nn2c1C	none
CC(=O)NNC(=S)NC(=O)c1ccc(C)cc1	CHOP inh 80
Cc1nc(N2CCC(C)CC2)c2c(C)c(C(=O)Nc3ccc4c(c3)OCCO4)sc2n1	none (no result: WT yeast gro inh, CHOP inh, EBV gp42 block)
CC(=O)Nc1ccc(S(=O)(=O)NCCC(=O)Nc2ccc(C)c(Cl)c2)cc1	none
O=C(O)c1ccc2c3c(ncnc13)-c1ccccc1C2=O	EBV gp42 block 76 (no result: MPTP block, Tb MetRS inh)
CC(C)(C)NC(=O)C(c1ccc(C(F)(F)F)cc1)n1c(=O)c(-c2cc3ccccc3[nH]2)nc2ccccc21 (stereo not drawn)	none (no result: GRIN3A LBD mod, WT yeast gro inh, CHOP inh, EBV gp42 block)
COc1ccc(NC(=O)c2ccco2)cc1N	CHOP inh 70
CC(C)(C)c1nc2ccccc2c2nnc(SCC(=O)Nc3nc4ccccc4s3)n12	none
CC(=O)c1ccc(-n2c(C)ccc2-c2ccccc2)cc1	WT yeast gro inh 62
Cc1cc(N/N=C/c2ccc(Cl)cc2)nc(NCc2ccccc2)n1	GRIN3A LBD mod 27.5
CCn1c(=S)sc2c(=O)n(CC(=O)Nc3ccc(OC)c(Cl)c3)c(C)nc21	GRIN3A LBD mod 12 (no result: WT yeast gro inh, CHOP inh, EBV gp42 block)
O=C(CN(CC1CCCO1)C(=O)CCC(=O)Nc1ccccn1)NCc1ccccc1 (stereo not drawn)	none

Compound activity from PubChem.
